{
  "source": "paper PMC11974842",
  "about": "(bioRxiv, 2025)",
  "molecules": {"B1": {"name": "Leu1: S. cerevisiae Leu1 with N-terminal His6-TEV tag (protein)", "chain": "MVYTPSKGPRTLYDKVFDAHVVHQDENGSFLLYIDRHLVHEVTSPQAFEGLENAGRKVRRVDCTLATVDHNIPTESRKNFKSLDTFIKQTDSRLQVKTLENNVKQFGVPYFGMSDARQGIVHTIGPEEGFTLPGTTVVCGDSHTSTHGAFGSLAFGIGTSEVEHVLATQTIIQAKSKNMRITVNGKLSPGITSKDLILYIIGLIGTAGGTGCVIEFAGEAIEALSMEARMSMCNMAIEAGARAGMIKPDETTFQYTKGRPLAPKGAEWEKAVAYWKTLKTDEGAKFDHEINIEAVDVIPTITWGTSPQDALPITGSVPDPKNVTDPIKKSGMERALAYMGLEPNTPLKSIKVDKVFIGSCTNGRIEDLRSAAAVVRGQKLASNIKLAMVVPGSGLVKKQAEAEGLDKIFQEAGFEWREAGCSICLGMNPDILDAYERCASTSNRNFEGRQGALSRTHLMSPAMAAAAGIAGHFVDIREFEYKDQDQSSPKVEVTSEDEKELESAAYDHAEPVQPEDAPQDIANDELKDIPVKSDDTPAKPSSSGMKPFLTLEGISAPLDKANVDTDAIIPKQFLKTIKRTGLKKGLFYEWRFRKDDQGKDQETDFVLNVEPWREAEILVVTGDNFGCGSSREHAPWALKDFGIKSIIAPSYGDIFYNNSFKNGLLPIRLDQQIIIDKLIPIANKGGKLCVDLPNQKILDSDGNVLVDHFEIEPFRKHCLVNGLDDIGITLQKEEYISRYEALRREKYSFLEGGSKLLKFDNVPKRKAVTTTFDKVHQDW"}, "B2": {"name": "Nar1: full-length S. cerevisiae Nar1 with N-terminal His6-SUMO tag (protein)", "chain": "MSALLSESDLNDFISPALACVKPTQVSGGKKDNVNMNGEYEVSTEPDQLEKVSITLSDCLACSGCITSSEEILLSSQSHSVFLKNWGKLSQQQDKFLVVSVSPQCRLSLAQYYGLTLEAADLCLMNFFQKHFQCKYMVGTEMGRIISISKTVEKIIAHKKQKENTGADRKPLLSAVCPGFLIYTEKTKPQLVPMLLNVKSPQQITGSLIRATFESLAIARESFYHLSLMPCFDKKLEASRPESLDDGIDCVITPREIVTMLQELNLDFKSFLTEDTSLYGRLSPPGWDPRVHWASNLGGTCGGYAYQYVTAVQRLHPGSQMIVLEGRNSDIVEYRLLHDDRIIAAASELSGFRNIQNLVRKLTSGSGSERKRNITALRKRRTGPKANSREMAAATAATADPYHSDYIEVNACPGACMNGGGLLNGEQNSLKRKQLVQTLNKRHGEELAMVDPLTLGPKLEEAAARPLSLEYVFAPVKQAVEKDLVSVGSTW"}, "B3": {"name": "Nar1 TCR-peptide variant: ScNar1 with C-terminal Trp substituted with Ala (protein)", "chain": "B2 chain with W491A"}, "B4": {"name": "ScCia1, strep-tagged bait (natural protein)", "chain": "MASINLIKSLKLYKEKIWSFDFSQGILATGSTDRKIKLVSVKYDDFTLIDVLDETAHKKAIRSVAWRPHTSLLAAGSFDSTVSIWAKEESADRTFEMDLLAIIEGHENEVKGVAWSNDGYYLATCSRDKSVWIWETDESGEEYECISVLQEHSQDVKHVIWHPSEALLASSSYDDTVRIWKDYDDDWECVAVLNGHEGTVWSSDFDKTEGVFRLCSGSDDSTVRVWKYMGDDEDDQQEWVCEAILPDVHKRQVYNVAWGFNGLIASVGADGVLAVYEEVDGEWKVFAKRALCHGVYEINVVKWLELNGKTILATGGDDGIVNFWSLEKAA"}, "B5": {"name": "R127E (protein, UniProt Q05583 1-330, looked up, variant R127E)", "Cytosolic iron-sulfur protein …": "B4 chain with R127E"}, "B6": {"name": "R127ACia1: ScCia1 variant (protein)", "chain": "B4 chain with R127A", "modifications": "left off: His6, N-terminal, state not stated"}},
  "key": {"[1]": {"target": "FITC-4mer probe (last 4 residues of ScLeu1) (Saccharomyces cerevisiae) (UniProt P07264)", "assay": "fluorescence polarisation"}, "[2]": {"target": "ScCia2 (Saccharomyces cerevisiae)", "assay": "MST"}, "[3]": {"target": "B4", "assay": "pull-down"}, "[4]": {"test_system": "ScCTC (Cia1, Cia2, Met18)", "assay": "Affinity copurification with ScCTC", "type": "binding, Saccharomyces cerevisiae", "details": "streptactin eluate, strep-tagged Cia2 bait, SDS-PAGE / western blot", "outline": "(§1)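 Nar1 is the prey. Strep-tagged bait is either single CTC subunits (Cia1 alone) or combinations (Cia1-Cia2, or full Cia1-Cia2-Met18 complex). Eluates are analysed by SDS-PAGE and western blot for copurifying Nar1. Uncropped gels, including input samples and controls, accompany the analysis.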"}, "[5]": {"test_system": "ScCia1-Cia2", "assay": "Affinity copurification with ScCia1-Cia2", "type": "binding, Saccharomyces cerevisiae", "details": "streptactin eluate, SDS-PAGE / western blot", "outline": "as §1"}, "[6]": {"test_system": "ScCTC-Leu1 complex", "assay": "Competition of Nar1 with Leu1 for the CTC", "type": "binding, Saccharomyces cerevisiae", "details": "Nar1 0.25-1.0 molar equivalents relative to Leu1; streptactin eluate, SDS-PAGE"}, "[7]": {"test_system": "ScCia1", "assay": "Affinity copurification with ScCia1", "type": "binding, Saccharomyces cerevisiae", "details": "streptactin eluate, SDS-PAGE / western blot", "outline": "as §1"}, "[8]": {"target": "T1, ScNar1 (Saccharomyces cerevisiae, UniProt P23503 1-491)", "T1 sequence": "B2 chain", "assay": "pull-down"}, "[9]": {"test_system": "full-length Nar1", "assay": "Affinity copurification of CTC with ScCia1 variants and full-length Nar1", "type": "binding, Saccharomyces cerevisiae", "details": "ScCia1 variants incorporated into the CTC"}, "[10]": {"test_system": "SPCNar1", "assay": "Affinity copurification of ScCia1 variants with SPCNar1", "type": "binding, Saccharomyces cerevisiae", "details": "ScCia1 variants with Met18 and strep-tagged Cia2 bait, western blot"}},
  "note": "Numbering of substitutions follows the chain as printed. Numbers in names are those of the source.",
  "data": [
    {"molecule": "CtCia1-Cia2 complex", "values": [
      {"measurement": "Kd", "setting": "[1]", "value": 25, "unit": "µM"}
    ]},
    {"molecule": "ScCia1 Y254A (from UniProt Q05583 1-330) (natural protein)", "values": [
      {"measurement": "fold increase in KD against wild-type Cia1", "setting": "[2]", "value": "> 10", "unit": "fold"}
    ]},
    {"molecule": "ScCia1-Cia2 complex (from UniProt Q05583 1-330)", "values": [
      {"measurement": "Kd", "setting": "[1]", "value": 86, "unit": "µM"}
    ]},
    {"molecule": "HsCia1-Cia2a complex (from UniProt O76071 1-339; Q9H5X1 1-160)", "values": [
      {"measurement": "Kd", "setting": "[1]", "value": 48, "unit": "µM"}
    ]},
    {"molecule": "KDLVSVGSTW (domain or fragment)", "note": "[SPCNar1 (SUMO peptide carrier with Nar1 residues 482-491)]", "values": [
      {"measurement": "binding result", "setting": "[3]", "value": "binds"}
    ]},
    {"molecule": "B1", "values": [
      {"measurement": "copurification with the CTC", "setting": "[4]", "value": "requires its C-terminal Trp to interact with the CTC in vitro"}
    ]},
    {"molecule": "B2", "values": [
      {"measurement": "copurification with Cia1-Cia2", "setting": "[5]", "value": "Nar1 eluting with Cia1, Cia1-Cia2, and the full CTC"},
      {"measurement": "copurification with the CTC", "setting": "[4]", "value": "Nar1 eluting with Cia1, Cia1-Cia2, and the full CTC"},
      {"measurement": "competition with Leu1 for binding to the CTC", "setting": "[6]", "value": "the interaction of Nar1 and Leu1 with the CTC is mutually exclusive"},
      {"measurement": "copurification with Cia1", "setting": "[7]", "value": "Nar1 eluting with Cia1, Cia1-Cia2, and the full CTC"}
    ]},
    {"molecule": "B3", "values": [
      {"measurement": "copurification with the CTC", "setting": "[4]", "value": "less Nar1 TCR-peptide variant was found in the eluate"}
    ]},
    {"molecule": "B4", "values": [
      {"measurement": "binding result", "setting": "[8]", "value": "binds"}
    ]},
    {"molecule": "B5", "values": [
      {"measurement": "interaction with full-length Nar1", "setting": "[9]", "value": "none of the Cia1 variants tested, including the charge swapped R127E variant, completely blocked interaction"}
    ]},
    {"molecule": "B6", "values": [
      {"measurement": "interaction with SPCNar1", "setting": "[10]", "value": "diminished the amount"}
    ]}
  ]
}
